KCNQ1 pot: potentiators or activators of KCNQ1 channel, primary screen, cell-based, thallium flux, high-throughput; Potassium voltage-gated channel subfamily KQT member 1 (Homo sapiens), P51787; CHO-K1 KCNQ1, thallium flux FluxOR fluorescence; stronger effect = higher value; B-score at 10 µM; hit rate 0.35% among 310,000; AID 2648, 2010;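 active = fluorescence ratio B-score, a plate-corrected score, at least three library SD, with initial intensity B-score within 5 SD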
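assay system = KCNQ1-transfected CHO-K1 cells | medium = assay buffer with matched DMSO | probe or stimulus = depolarizing K+/Tl+ stimulus, K2SO4 and Tl2SO4 each 12.5 mM in 5x stock | dosing = single dose | incubation = dye 90 min, compound 20 min, room temperature | detection = kinetic FluxOR fluorescence, 10 s baseline plus 110 s post-stimulus | evaluation = ratio B score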
Kir21 inh: inhibitors of mouse Kir2.1 inward-rectifier potassium channel; hit rate 0.85% among 310,000; HEK293-Kir2.1, FluxOR thallium flux fluorescence; stronger effect = lower value; B-score at 10 µM; Inward rectifier potassium channel 2 (Mus musculus), P35561;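 active = fluorescence ratio B-score at or below minus 3 SD of library scores, with starting-brightness B-score within 2 SD, cut at about -4.2 in these data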;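 also: channel flux triggered by added potassium and thallium sulfate stimulus; B-score of peak minus minimum fluorescence over baseline after thallium stimulus; more negative B-score means stronger Kir2.1 block with less thallium influx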
KCNK9 block: KCNK9 potassium channel inhibitors, primary screen, HEK293 cells, thallium flux; Potassium channel subfamily K member 9 (Homo sapiens), Q9NPC2; FluxOR thallium flux fluorescence; stronger effect = lower value; B-score at 10 µM; hit rate 1.2% among 310,000; AID 488922, 2010;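 active = ratio B-score over 3 SD below the library mean, with starting fluorescence within 5 SD of its mean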;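 also: negative B-score means less thallium flux so channel inhibition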
hERG protect: hERG rescue from dofetilide block, primary screen, cell-based, CHO-hERG, FluxOR thallium flux, dofetilide IC70; dofetilide IC70 present; activation (rescue from dofetilide block), less the hit threshold, % at 10 µM; hit rate 0.51% among 310,000;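 active = activation above the mean of controls blocked by dofetilide plus 5 SD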;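 also: thallium influx through hERG after potassium depolarization seen as dye fluorescence rise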
KCNQ1 block: inhibitors of human KCNQ1 channel, primary screen, cell-based, thallium flux, high-throughput; CHO-K1 KCNQ1, FluxOR thallium flux fluorescence; stronger effect = higher value; B-score at 10 µM; hit rate 1.3% among 310,000; AID 2642, 2010;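 active = compounds whose thallium flux B-score, printed positive for inhibition, exceeds three library SD while starting fluorescence stays within three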;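 also: channel opened by potassium depolarization with thallium stimulus after 20 min compound exposure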
KCNK3 block: human KCNK3 channel inhibitors, primary screen, CHO cells, FluxOR thallium flux, B-score. Potassium channel subfamily K member 3 (Homo sapiens), O14649. FluxOR fluorescence; stronger effect = lower value. B-score at 10 µM. hit rate 0.84% among 340,000;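 active = B-score under library mean minus 4 SD, starting fluorescence ratio at most library mean plus 5 SD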;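 also: more negative B-score means stronger inhibition of thallium flux through KCNK3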
Target sequence (O14649 whole entry, looked up): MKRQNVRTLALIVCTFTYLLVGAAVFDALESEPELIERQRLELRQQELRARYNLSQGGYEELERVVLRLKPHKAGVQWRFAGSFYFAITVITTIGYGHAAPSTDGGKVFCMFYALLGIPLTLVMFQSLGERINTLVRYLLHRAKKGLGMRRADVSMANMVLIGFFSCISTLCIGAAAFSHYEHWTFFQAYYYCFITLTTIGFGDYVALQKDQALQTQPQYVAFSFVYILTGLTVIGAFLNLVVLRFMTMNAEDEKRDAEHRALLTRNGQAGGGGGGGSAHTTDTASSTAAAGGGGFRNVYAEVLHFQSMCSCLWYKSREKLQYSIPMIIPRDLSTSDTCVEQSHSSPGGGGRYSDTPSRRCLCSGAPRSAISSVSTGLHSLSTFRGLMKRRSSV
* = called active by the depositor; i = inactive; x = no result shown. Sampled rows, rich in hits. Any-hit rate of the full collection: about 3.7%.

SMILES	KCNQ1 pot	Kir21 inh	KCNK9 block	hERG protect	KCNQ1 block	KCNK3 block
CN(CCC#N)C(=O)CSc1ncnc2sc(-c3ccccc3)cc12	i	-0.06	i	-4	i	i
O=C(NC(=S)NNC(=O)[C@H]1C[C@@H]1c1ccccc1)c1ccc(F)cc1	i	0.01	i	-23	6*	i
O=C(NC1CCN(C(=O)Nc2cccc(Cl)c2)CC1)c1ccco1	i	1.2	i	-9	i	i
CN(C)c1ccc(N=Nc2ccccc2C(=O)OCC(=O)N2CCCC2)cc1	i	0.4	i	-6	i	i
N=c1n(CCN2CCCCC2)c2ccccc2n1CC(O)c1ccc(Cl)c(Cl)c1 (stereo unspecified)	i	-8.6*	i	-21	i	i
CC1=NN(/C(=N\c2nnc(C)s2)Nc2ccc(C(C)(C)C)cc2)[C@H](c2ccc(C)cc2)S1	i	0.82	i	-5	8*	i
O=C(N/N=C/c1coc2ccccc2c1=O)c1cccc([N+](=O)[O-])c1	i	-1.2	i	-8	7*	i
COc1ccc(CCNC(=O)CSc2nn(-c3ccccc3)c(=S)s2)cc1OC	i	-6.6*	i	-11	i	i
O=S(=O)(Nc1nc2ccc(Cl)cc2s1)c1cccs1	i	1.6	i	-8	i	i
CCOC(=O)c1cc[nH]c1CC(=O)NC	i	0.18	i	-4	i	i
CCN(C(=O)COC(=O)c1cc(-c2cccc3ccccc23)nc2ccccc12)C1CCS(=O)(=O)C1 (stereo unspecified)	i	-0.15	-7.1*	-7	i	i
Cc1ccc(S(=O)(=O)N(C)c2ccc(OC(=O)CN3C(=O)NC4(CCCC4)C3=O)cc2)cc1C	i	-0.32	i	-16	i	i
Cc1ccc2c(c1)N(C(=O)CCC(=O)NCc1ccccc1)CC(C)O2 (stereo unspecified)	i	0.24	i	-4	i	i
Cn1nnc(-c2ccc(OCc3ccccc3F)cc2)n1	i	0.53	i	-3	i	i
COc1ccccc1COC(=O)c1cccc(S(=O)(=O)N2CCCC2)c1	x	x	x	x	x	-9.6*
COc1ccc(/C=C(\C#N)C(=O)c2c(C)[nH]c3ccccc23)cc1OC	i	2.1	i	-23	6*	i
CN1CCN(S(=O)(=O)c2cccc3nsnc23)CC1	i	-0.04	i	-5	i	i
Cc1ccc(/C=C/c2ccc(N(C)C)cc2)[n+](C)c1	i	-5.5	i	-29	9*	i
CC1CCCCC1NC(=O)c1cc2c(=O)n3ccccc3nc2n1C (stereo unspecified)	i	-0.25	i	-11	i	i
CCn1c(=S)[nH]c2scc(-c3cccs3)c2c1=O	112*	0.07	i	100*	i	i
Oc1c(Cl)cc(Cl)cc1C=Nc1ccc2c(c1)OCCO2	8*	3.2	i	1	i	i
COc1ccc(C2c3ccc4ccccc4c3Oc3ncn(CCCN(C)C)c(=N)c32)cc1 (stereo unspecified)	i	-7.2*	i	-14	i	i
CCOC(=O)C1=C(C)Nc2sc(C(=O)c3ccc(OC)cc3)c(N)c2C1c1ccc(C(=O)OC)cc1 (stereo unspecified)	i	-0.64	-6.7*	-10	i	i
Cc1ccc(NC(=O)CN(C)C(=O)CSc2nc3ccccc3c(=O)n2Cc2ccco2)cc1	i	0.86	i	-9	i	i

Compound activity (PubChem)
